pIC50: −log10 of the molar value. Activity calls are given as the source filed them. The rule behind the calls is not given here.
Legend:
[1] = Drug metabolism assessed as hydroxylation at C-8 cyclopentyl by metabolic soft spot analysis; format: physicochemical
[2] = Drug metabolism assessed as dehydration by metabolic soft spot analysis; format: physicochemical
[3] = target: T1, Adenosine receptor A3 (Homo sapiens) (UniProt P0DMS8); assay: Displacement of [3H]HEMADO from human adenosine A3 receptor expressed in HEK293 cell membranes at 1 uM after 90 mins relative to control
T1 sequence (whole entry): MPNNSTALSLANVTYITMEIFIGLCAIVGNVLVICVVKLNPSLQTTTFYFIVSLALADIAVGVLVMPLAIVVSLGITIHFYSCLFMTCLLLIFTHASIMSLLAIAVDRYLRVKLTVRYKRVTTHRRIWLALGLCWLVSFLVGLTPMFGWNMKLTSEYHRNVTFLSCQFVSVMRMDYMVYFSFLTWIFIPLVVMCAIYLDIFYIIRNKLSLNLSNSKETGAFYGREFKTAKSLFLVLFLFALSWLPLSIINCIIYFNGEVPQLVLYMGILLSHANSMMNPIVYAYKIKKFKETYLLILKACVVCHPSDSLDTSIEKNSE
Method in brief: (§1)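 Membranes from HEK-293 cells stably transfected with human receptor, pre-treated with adenosine deaminase. Radioligands: 1 nM [3H]DPCPX (A1), 1 nM [3H]ZM241385 (A2A), 1.6 nM [3H]MRS-1754 (A2B), 2 nM [3H]HEMADO (A3). Buffers: Tris pH 7.4 (A1, A2A, A3) or pH 6.5 (A2B), with ADA. Incubated 90 min at room temperature, then filtered. Nonspecific binding defined with 100 µM NECA. Ki from 8 concentrations run in triplicate.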

[4] = Ratio of drug level in Wistar rat brain to plasma at 5 mg/kg, po via gavage measured at 2 hrs post dose by LC-Ms/MS analysis; format: ADME, organism-based; details: read-out: BPR
Method in brief: (§2)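 Male Wistar rats, fasted overnight and for 2 h after dosing, given an oral solution at 5 mg/kg (0.5 mg/mL). Vehicle: NMP 10% with Labrasol 30% or PEG-400 20%, in citrate buffer […]. Blood and brain were taken at discrete time points, n = 2 per time point. Brain was homogenized 1:2 in PBS. Samples were precipitated with acetonitrile and run on LC-MS/MS; LLOQ 10 ng/mL.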

Rattus norvegicus [5] = assay: Effect on serum K+ level in Wistar rat at 3 to 30 mg/kg, po via gavage; format: ADME, organism-based; details: in vivo
Rattus norvegicus [6] = assay: Effect on serum Na+ level in Wistar rat at 3 to 30 mg/kg, po via gavage; format: ADME, organism-based; details: in vivo
Adenosine receptor A3 = target: T2, Adenosine receptor A3 (Homo sapiens, UniProt P0DMS8); assay: Displacement of [3H]HEMADO from human adenosine A3 receptor expressed in HEK293 cell membranes after 90 mins; method in brief: as §1
T2 sequence (P0DMS8 whole entry): T1 sequence (whole entry)

Rattus norvegicus [7] = assay: Diuretic activity in Wistar rat at 10 to 30 mg/kg, po via gavage measured after 4 hrs; format: functional, organism-based
Method in brief: (§3)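 Male Wistar rats (250-300 g, n = 6) dosed orally at 5 mL/kg. Vehicles: DMAC 5%/NaOH/saline, or NMP 10%/PEG-400 20%/saline pH 12.0. Rats were then kept singly in metabolic cages without food or water for 4 h. Urine volume, Na+ and K+ were measured with a biochemistry analyser.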

Rattus norvegicus [8] = assay: Kaliuretic activity in Wistar rat at 3 to 30 mg/kg, po via gavage measured after 4 hrs; format: functional, organism-based; method in brief: as §3
[9] = Ratio of drug level in Wistar rat brain to plasma at 5 mg/kg, po via gavage measured at 1 hr post dose by LC-Ms/MS analysis; format: ADME, organism-based; details: read-out: BPR; method in brief: as §2

Structure (SMILES): CCCn1c(Oc2cccnc2C)nc2nc(C3CCCC3)[nH]c2c1=O
- Drug metabolism [1]: Metabolite_Detected
- Drug metabolism [2]: Metabolite_Detected
- inhibition [3]: 35%

Structure (SMILES): CCCn1c(Oc2ccc(F)c(F)c2)nc2nc(C3CCCC3)[nH]c2c1=O
- Kp at 2 h [4]: 0.05
- Activity (Rattus norvegicus [5]): Non-Toxic
- Activity (Rattus norvegicus [6]): Non-Toxic
- pIC50 (Adenosine receptor A3): < 5.00
- Activity (Rattus norvegicus [7]): Active
- Activity (Rattus norvegicus [8]): Active
- Kp at 1 h [9]: 0.05
